Test results as given in publication PMC8848307 (Journal of medicinal chemistry, 2019).
Where two headings read alike, the source gives them in different places.

Assays:
[1] = target: STAT3 protein (Mus musculus, UniProt P42227); experiment: Pharmacodynamics in native mouse spleen tissue; format: in vivo; details: single intravenous dose, 25 mg/kg, CD-1 mice
Procedure, shortened: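 Female CD-1 mice received a single intravenous dose of test compound or vehicle (10% PEG400 + 90% PBS). Mice were euthanized at set time points and spleens harvested. Native spleen lysates were immunoblotted for STAT3.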

[2] = test system: Molm-16 xenograft tumor; experiment: Antitumor efficacy in the Molm-16 xenograft model; format: in vivo, SCID mice
Procedure, shortened: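 Molm-16 cells (3 × 10^6) injected subcutaneously in 5 mg/mL Matrigel into CB.17 SCID mice. At an average tumor volume of 150 mm3, mice were randomized and dosed intravenously at 25 or 50 mg/kg three times weekly, or at 50 mg/kg once weekly, for 3 weeks. Vehicle was 10% PEG400 + 90% PBS. Tumors and body weight were measured 2–3 times weekly, with volume = (length × width2)/2.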

[3] = test system: other STAT proteins; details: cited from earlier work
[4] = target: T1, STAT3 protein (Homo sapiens, UniProt P40763); experiment: Western blotting of STAT3 degradation in Molm-16 cells; format: cell-based; details: Western blot, Molm-16 and SU-DHL-1 cells
T1 sequence (P40763 whole entry): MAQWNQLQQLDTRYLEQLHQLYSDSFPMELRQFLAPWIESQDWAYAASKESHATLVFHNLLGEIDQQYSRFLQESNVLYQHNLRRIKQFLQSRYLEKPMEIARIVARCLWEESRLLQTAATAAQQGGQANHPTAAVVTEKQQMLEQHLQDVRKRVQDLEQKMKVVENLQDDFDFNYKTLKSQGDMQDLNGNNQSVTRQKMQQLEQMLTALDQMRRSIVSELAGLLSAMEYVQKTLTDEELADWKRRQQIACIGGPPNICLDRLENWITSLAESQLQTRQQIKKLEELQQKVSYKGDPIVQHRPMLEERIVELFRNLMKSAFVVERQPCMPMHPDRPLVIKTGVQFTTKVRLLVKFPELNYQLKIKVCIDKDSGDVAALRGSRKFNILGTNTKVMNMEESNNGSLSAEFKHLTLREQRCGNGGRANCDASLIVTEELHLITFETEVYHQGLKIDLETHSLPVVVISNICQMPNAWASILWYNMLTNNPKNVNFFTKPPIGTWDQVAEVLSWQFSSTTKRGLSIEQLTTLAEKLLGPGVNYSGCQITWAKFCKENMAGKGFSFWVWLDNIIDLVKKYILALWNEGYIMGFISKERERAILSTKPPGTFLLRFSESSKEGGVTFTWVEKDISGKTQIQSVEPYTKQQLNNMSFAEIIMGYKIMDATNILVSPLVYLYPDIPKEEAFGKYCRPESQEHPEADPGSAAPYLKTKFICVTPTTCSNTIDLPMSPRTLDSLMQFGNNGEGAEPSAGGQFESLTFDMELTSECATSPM

[5] = target: T1, STAT3 protein; experiment: Pharmacodynamics in Molm-16 xenograft tumor tissue; format: in vivo, SCID mice
Procedure, shortened: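 Molm-16 subcutaneous xenografts were grown in CB.17 SCID mice (3 × 10^6 cells in 5 mg/mL Matrigel). Mice received a single intravenous dose of test compound or vehicle (10% PEG400 + 90% PBS). Animals were euthanized at set time points, including 1 h and 72 h. Tumor lysates were immunoblotted for total STAT3 and pSTAT3Y705.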

[6] = test system: Molm-16 xenograft tumor; details: 100 mg/kg weekly dosing; cited from earlier work
[7] = test system: STAT1, STAT2, STAT4, STAT5A/B, and STAT6 proteins; experiment: Western blotting analysis of other STAT proteins in Molm-16 and SU-DHL-1 cells; format: cell-based; details: Molm-16 and SU-DHL-1 cell lines
Procedure, shortened: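 Molm-16 cells were treated for 4 h and SU-DHL-1 cells for 18 h, with test compound at 0.01–10 μM and control compounds at 10 μM. Cells were lysed and run on SDS–PAGE, then transferred to PVDF and blocked 1 h in 5% blocker in TBST. Blots were probed with primary then secondary antibodies against STAT family members and developed by chemiluminescence.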

[8] = 25 or 50 mg/kg three times per week

Sequence of STAT3 protein (Mus musculus, UniProt P42227) (P42227 whole entry): as the sequence (P40763 whole entry) above, with E760D counted along it

SMILES: NC(=O)CC[C@H](NC(=O)[C@@H]1CC[C@@H]2CCN(C(=O)CCCCCC#Cc3cccc4c3CN(C3CCC(=O)NC3=O)C4=O)C[C@H](NC(=O)c3cc4cc(C(F)(F)P(=O)(O)O)ccc4[nH]3)C(=O)N21)C(=O)NC(c1ccccc1)c1ccccc1 (stereo partly drawn) [SD-36, ((2-(((5S,8S,10aR)-8-(((S)-5-Amino-1-(benzhydrylamino)-1,5-dioxopentan-2-yl)carbamoyl)-3-(8-(2-(2,6-dioxopiperidin-3-yl)-1-oxoisoindolin-4-yl)oct-7-ynoyl)-6-oxodecahydropyrrolo-[1,2-a][1,5]diazocin-5-yl)carbamoyl)-1H-indol-5-yl)-difluoromethyl)phosphonic Acid]
- persistence of STAT3 reduction in spleen [1]: more than 48 h
- reducing STAT3 protein in native mouse spleen tissue [1]: very effective
- tumor response ([2]; 50 mg/kg once weekly for 3 weeks): very effective in inhibition of tumor growth
- duration of dosing after which complete tumor regression was achieved [2, 8]: 2 weeks
- persistence of complete tumor regression after termination of the treatment [2, 8]: more than 2 weeks
- tumor response ([2]; 25 or 50 mg/kg three times per week for 3 weeks intravenously): complete tumor regression
- weight loss or other signs of toxicity ([2]; efficacy experiment, Molm-16 xenograft mice): no weight loss or other signs of toxicity
- affinity to other STAT proteins tested [3]: much weaker affinity
- concentration very effective in reducing the level of STAT3 protein [4]: ≥ 0.1 µM
- persistence of STAT3 elimination in tumor tissue ([5]; single dose): > 3 days
- reduction of total STAT3 and pSTAT3^Y705 proteins in xenograft tumor tissue ([5]; single dose 50 mg/kg, after 1 h): > 95%
- tumor response [6]: complete tumor regression
- selectivity for degradation of STAT3 over other STAT members [7]: > 100 fold
- effect on STAT1, STAT2, STAT4, STAT5A/B, and STAT6 proteins ([7]; up to 10 μM): little or no effect
